This passage reports IC50, Ratio IC50 and EC50 results from ChEMBL document CHEMBL2169879, “Design and synthesis of inhibitors of Plasmodium falciparum N-myristoyltransferase, a promising target for antimalarial drug discovery” (J Med Chem, 2012).

Usually IC50 stands for the point on the concentration scale where inhibition reaches its midpoint. As usually defined, the EC50 is the concentration giving half of the maximal effect. Low readings indicate greater potency, high ones weaker potency.

Assay [1] deals with T1, Glycylpeptide N-tetradecanoyltransferase (Plasmodium falciparum (isolate 3D7), UniProt Q8ILW6).
T1 sequence (Q8ILW6 whole entry): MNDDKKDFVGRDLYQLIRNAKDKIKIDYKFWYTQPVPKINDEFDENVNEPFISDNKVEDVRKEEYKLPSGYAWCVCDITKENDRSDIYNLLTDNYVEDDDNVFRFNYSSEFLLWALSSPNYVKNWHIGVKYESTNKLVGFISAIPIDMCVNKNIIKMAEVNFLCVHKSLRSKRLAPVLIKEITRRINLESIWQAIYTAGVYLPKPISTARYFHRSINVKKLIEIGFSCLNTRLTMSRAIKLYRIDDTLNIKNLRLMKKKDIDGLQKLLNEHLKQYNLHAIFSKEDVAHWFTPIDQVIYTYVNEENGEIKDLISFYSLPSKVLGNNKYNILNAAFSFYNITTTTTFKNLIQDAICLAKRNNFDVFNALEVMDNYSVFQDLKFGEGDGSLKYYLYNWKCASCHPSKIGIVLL
Briefly: Inhibition of Plasmodium falciparum N-myristoyltransferase using [3H]-myristoyl-CoA and GLYVSRLFNRLFQKK(Biotin)-NH2 as substrate after 30 mins scintillation proximity assay. Background: In a scintillation proximity assay essentially only radioactivity close to the scintillant gives light.

Assay [2] is described as follows: Selectivity index, ratio of IC50 for human N-myristoyltransferase to IC50 for Plasmodium falciparum N-myristoyltransferase. The essentials:
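Buffer was 30 mM Tris pH 7.4 with 4% DMSO; 30 min at 37 °C. Reaction stopped with streptavidin beads at pH 4. […] Ratio is IC50(HsNMT1)/IC50(PfNMT).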

For another assay, the system named is Plasmodium falciparum. Briefly: Antiplasmodial activity against trophozoite-stage of Plasmodium falciparum 3D7 after 48 hrs by FACS analysis. In kind it is functional, organism-based. To be noted: 3D7, 48 h. The method in brief: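 Synchronous late-trophozoite 3D7 cultures at 1% parasitemia and 2% hematocrit with 0.5% DMSO, exposed to inhibitor from 10 μM down to 0.31 μM for a 48 h cycle at 37 °C. Aliquots stained with diluted hydroethidine for 20 min at 37 °C, then parasitemia read by flow cytometry. Untreated parasites and uninfected RBCs served as controls. EC50 from nonlinear regression, triplicate wells.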

Assay [3] deals with Glycylpeptide N-tetradecanoyltransferase (Plasmodium vivax (strain Salvador I), UniProt A5K1A2, Y211A). The experiment in a line: Inhibition of Plasmodium vivax […] N-myristoyltransferase Y211A mutant using [3H]-myristoyl-CoA and GLYVSRLFNRLFQKK(Biotin)-NH2 as substrate after 30 mins scintillation proximity assay. The method in brief:
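Purified NMT per 100 µL well: PfNMT 9.4 ng, PvNMT 4.8 ng, PvNMT Y211A 19.2 ng. Each well also held 62.5 nM [3H]-myristoyl-CoA and 500 nM biotinylated peptide in pH 7.4 Tris buffer with 4% DMSO. Incubation ran 30 min at 37°C. Reactions were stopped with streptavidin beads at pH 4 and counted after overnight settling. Inhibitor ranged 500 µM–2 nM. IC50 came from nonlinear regression, in duplicate.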

The target of assay [4] is Glycylpeptide N-tetradecanoyltransferase 1 (Homo sapiens, UniProt P30419, Y296A). The experiment in a line: Inhibition of human N-myristoyltransferase Y296A mutant using [3H]-myristoyl-CoA and GLYVSRLFNRLFQKK(Biotin)-NH2 as substrate after 30 mins scintillation proximity assay.
Assay [5] has as its target T2, Glycylpeptide N-tetradecanoyltransferase 1 (Homo sapiens, UniProt P30419).
T2 sequence (P30419 whole entry): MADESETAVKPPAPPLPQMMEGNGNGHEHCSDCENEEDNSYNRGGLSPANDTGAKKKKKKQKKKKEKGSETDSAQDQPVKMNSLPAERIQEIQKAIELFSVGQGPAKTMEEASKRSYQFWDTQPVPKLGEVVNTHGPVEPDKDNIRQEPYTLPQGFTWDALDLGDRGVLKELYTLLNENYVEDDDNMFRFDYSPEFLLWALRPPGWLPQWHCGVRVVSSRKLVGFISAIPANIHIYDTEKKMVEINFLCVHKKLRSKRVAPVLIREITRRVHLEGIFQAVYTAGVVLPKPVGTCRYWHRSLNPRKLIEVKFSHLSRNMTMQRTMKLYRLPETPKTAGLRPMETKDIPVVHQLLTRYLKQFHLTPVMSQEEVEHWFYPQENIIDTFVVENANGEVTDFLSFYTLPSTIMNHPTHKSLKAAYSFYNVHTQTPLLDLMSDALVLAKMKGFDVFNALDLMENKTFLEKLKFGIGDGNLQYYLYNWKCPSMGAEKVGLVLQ
The experiment in a line: Inhibition of human N-myristoyltransferase using [3H]-myristoyl-CoA and GLYVSRLFNRLFQKK(Biotin)-NH2 as substrate after 30 mins scintillation proximity assay.

Assay [6] can be described thus: Inhibition of Plasmodium vivax wild type N-myristoyltransferase using [3H]-myristoyl-CoA and GLYVSRLFNRLFQKK(Biotin)-NH2 as substrate after 30 mins scintillation proximity assay.

Glycylpeptide N-tetradecanoyltransferase (Plasmodium vivax (strain Salvador I), UniProt A5K1A2, Y211A), sequence (A5K1A2 whole entry Y211A): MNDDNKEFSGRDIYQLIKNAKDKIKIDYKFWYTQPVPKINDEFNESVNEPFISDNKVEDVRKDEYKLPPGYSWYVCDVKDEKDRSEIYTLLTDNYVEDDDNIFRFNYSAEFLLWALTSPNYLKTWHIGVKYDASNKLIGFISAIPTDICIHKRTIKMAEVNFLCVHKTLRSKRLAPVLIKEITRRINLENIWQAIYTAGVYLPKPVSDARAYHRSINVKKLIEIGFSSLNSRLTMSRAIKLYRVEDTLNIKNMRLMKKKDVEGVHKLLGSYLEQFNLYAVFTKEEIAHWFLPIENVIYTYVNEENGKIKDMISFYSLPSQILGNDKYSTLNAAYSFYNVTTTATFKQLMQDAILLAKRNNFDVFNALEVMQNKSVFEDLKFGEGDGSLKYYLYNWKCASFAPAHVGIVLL
Glycylpeptide N-tetradecanoyltransferase 1 (Homo sapiens, UniProt P30419, Y296A), sequence (P30419 whole entry Y296A): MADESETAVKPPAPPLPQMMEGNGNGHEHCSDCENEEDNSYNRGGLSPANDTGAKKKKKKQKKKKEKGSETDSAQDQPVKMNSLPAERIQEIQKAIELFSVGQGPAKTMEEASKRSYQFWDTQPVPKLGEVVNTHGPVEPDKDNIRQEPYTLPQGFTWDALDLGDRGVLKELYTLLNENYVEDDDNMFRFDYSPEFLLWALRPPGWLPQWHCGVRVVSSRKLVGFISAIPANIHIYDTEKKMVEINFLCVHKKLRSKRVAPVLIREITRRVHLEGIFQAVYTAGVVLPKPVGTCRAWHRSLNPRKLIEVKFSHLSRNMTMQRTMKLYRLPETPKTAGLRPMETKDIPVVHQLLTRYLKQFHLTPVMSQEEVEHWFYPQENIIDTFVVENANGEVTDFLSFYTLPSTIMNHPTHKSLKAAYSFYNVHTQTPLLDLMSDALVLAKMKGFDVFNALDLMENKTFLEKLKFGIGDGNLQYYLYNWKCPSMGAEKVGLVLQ

With `Cc1c(C(=O)c2ccccc2)oc2cccc(OC3CCNCC3)c12`, the IC50 in assay [1] was determined as 22 µM. In addition, the Ratio IC50 in assay [2] is over 5. The molecule also came in with an EC50 in the assay with Plasmodium falciparum of 5.3 µM. In the case of `Cc1c(-c2nc(-c3ccccc3)no2)oc2cccc(OC3CCNCC3)c12`, the IC50 in assay [1] amounted to 17.9 µM. In addition, in assay [2], the Ratio IC50 was over 12.

The molecule `Cc1c(C(=O)NC2CCCCC2)oc2cccc(OC3CCNCC3)c12` came in with an IC50 in assay [1] of over 100 µM. On to `COc1cccc(COC(=O)c2oc3cccc(OC4CCNCC4)c3c2C)c1`, for which the IC50 is 2.7 µM in assay [3], 10 µM in assay [4] and 45 µM in assay [5]. In turn, `Cc1c(COc2ccccc2)oc2cccc(OC3CCNCC3)c12` showed an IC50 in assay [1] of 6.6 µM. Moreover, the Ratio IC50 in assay [2] is over 16.

In turn, `O=S(=O)(Cc1ccccc1)c1cc2c(OC3CCNCC3)cccc2o1` registered an IC50 in assay [1] of over 200 µM. On to `Cc1c(C(=O)OCCc2ccccc2)oc2cccc(OC3CCNCC3)c12`, for which the IC50 in assay [1] was 4.1 µM. Take `Cc1c(C(=O)OCc2ccccc2)oc2cccc(OC3CCNCC3)c12`: the IC50 in assay [1] was 0.27 µM; in assay [5], over 100 µM. In addition, the Ratio IC50 in assay [2] is over 400. Also, the EC50 in the assay with Plasmodium falciparum was 1.2 µM. Regarding `Cc1c(C(=O)Oc2ccccc2)oc2cccc(OC3CCNCC3)c12`, it took 24.4 µM to reach half-maximal inhibition in assay [1] (IC50). Besides, the Ratio IC50 in assay [2] was over 20. The molecule further showed an EC50 in the assay on Plasmodium falciparum of 10 µM. `Cc1c(C(=O)OCC2CCCCC2)oc2cccc(OC3CCNCC3)c12` displayed an IC50 in assay [1] of 9.7 µM. Take `Cc1c(C(=O)NCc2cccc3ccccc23)oc2cccc(OC3CCNCC3)c12`: the Ratio IC50 in assay [2] was 28. The molecule also had an EC50 in the assay with Plasmodium falciparum of 2.4 µM. Regarding `CCOC(=O)c1oc2cccc(OCCCNCc3cccnc3)c2c1C`, the IC50 in assay [1] is 51 µM; in assay [5], over 1000 µM. For `c1ccc(CSc2cc3c(OC4CCNCC4)cccc3o2)cc1`, the IC50 in assay [1] was determined as 38.2 µM. On to `Cc1c(C(=O)NCc2ccccc2)oc2cccc(OC3CCNCC3)c12`, for which the midpoint of inhibition in assay [1], the IC50, lay at 13 µM. The molecule `Cc1c(COCc2ccccc2)oc2cccc(OC3CCNCC3)c12` displayed an IC50 in assay [1] of 7.1 µM. Further, the Ratio IC50 in assay [2] stood at 14. In the assay on Plasmodium falciparum, this molecule yielded an EC50 of 4.5 µM. As for `Cc1c(C(=O)OCc2cccc3ccccc23)oc2cccc(OC3CCNCC3)c12`, the IC50 in assay [1] amounted to 1.4 µM. With `Cc1c(C(=O)/C=C/c2ccccc2)oc2cccc(OC3CCNCC3)c12`, the IC50 in assay [1] stood at 3.5 µM. Besides, the Ratio IC50 in assay [2] was 14. This molecule also displayed an EC50 with Plasmodium falciparum of 2.5 µM. As to `Cc1c(CCc2ccccc2)oc2cccc(OC3CCNCC3)c12`, the concentration for half-maximal inhibition (IC50) in assay [1] was 131 µM. The molecule `Cc1c(/C=C\c2ccccc2)oc2cccc(OC3CCNCC3)c12` returned an IC50 in assay [1] of 72 µM. Consider `CCCCc1c(C)nc2ccc(OC)cc2c1SCCC#N`, for which the IC50 in assay [3] was found to be 150 µM; in assay [6], 32.7 µM. `Cc1c(C(=O)NC(C)C)oc2cccc(OC3CCNCC3)c12` had an IC50 in assay [1] of over 200 µM. In assay [1], `Cc1c(C(=O)OCCCc2ccccc2)oc2cccc(OC3CCNCC3)c12` displayed an IC50 of 36.2 µM. Turning to `Cc1c(C(=O)CCc2ccccc2)oc2cccc(OC3CCNCC3)c12`, the Ratio IC50 in assay [2] was over 20. This molecule also yielded an EC50 in the assay with Plasmodium falciparum of 4 µM. With `Cc1c(-c2nc(Cc3ccccc3)no2)oc2cccc(OC3CCNCC3)c12`, the IC50 in assay [3] was found to be 16.6 µM; in assay [6], 6.2 µM. In the assay with Plasmodium falciparum, this molecule showed an EC50 of 2.1 µM.

The molecule `Cc1c(/C=C/c2ccccc2)oc2cccc(OC3CCNCC3)c12` displayed an IC50 in assay [1] of 26.1 µM. In addition, in assay [2], the Ratio IC50 is over 10.

The molecule `Cc1c(C(=O)Nc2ccccc2)oc2cccc(OC3CCNCC3)c12` displayed an IC50 in assay [1] of 28.8 µM. In assay [2], the Ratio IC50 is over 10. A half-maximal effect with Plasmodium falciparum (EC50) was put at 5.3 µM. Consider `CCOC(=O)c1oc2cccc(OC3CCNCC3)c2c1C`, for which the IC50 in assay [1] was 16.5 µM; in assay [5], over 200 µM. Also, the EC50 in the assay with Plasmodium falciparum amounted to 15 µM.
